According to ChEMBL document CHEMBL1157267, “Polyphenolic constituents of Actaea racemosa” (J Nat Prod, 2006):

Tests used:
Assay type in all cases: functional
[1] = test system: Radical scavenging activity; assay: Antioxidant activity assessed as DPPH free radical scavenging activity
Outline: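 DPPH free-radical scavenging assay run on purified isolates with 400 µM DPPH. IC50 (µM) reported as the concentration giving half-maximal radical scavenging.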

MCF7 [2] = assay: Stimulation of cell proliferation in human MCF7 cells assessed as cell viability at 14 uM after 4 days relative to control
Outline: (§1)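 MCF-7 cells grown in DMEM with 10% FBS at 37 °C and 5% CO2. Before seeding they were passaged at least twice in phenol red-free DMEM with 2 mM L-glutamine and 5% charcoal-stripped serum, then washed twice with PBS. Cells were seeded at 2 × 10^4 per well, allowed 24 h to attach, then given fresh medium with compound. After 4 days attached viable cells were Coulter-counted relative to untreated cells.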

MCF7 [3] = assay: Stimulation of cell proliferation in human MCF7 cells assessed as cell viability at 10 uM after 4 days relative to control; outline: as §1
MCF7 [4] = assay: Cytotoxicity against human MCF7 cells at 30 uM; details: read-out: GI; outline: as §1
MCF7 [5] = assay: Stimulation of cell proliferation in human MCF7 cells assessed as cell viability at 16.8 uM after 4 days relative to control; outline: as §1
MCF7 [6] = assay: Stimulation of cell proliferation in human MCF7 cells assessed as cell viability at 3.7 nM after 4 days relative to control; outline: as §1

Structure (SMILES)	IC50 [1]	further results
O=C1OCC(O)(C(=O)c2ccc(O)c(O)c2)/C1=C\c1ccc(O)c(O)c1 (stereo unspecified) [ACTAEALACTONE]	26 µM	fold change (FC) (MCF7 [2]): 1.24
COc1cc(/C=C/C(=O)O[C@H](C(=O)O)[C@](O)(Cc2ccc(O)c(O)c2)C(=O)O)ccc1O [CIMICIFUGIC ACID A]	12 µM	
COc1ccc(/C=C/C(=O)O[C@H](C(=O)O)[C@](O)(Cc2ccc(O)c(O)c2)C(=O)O)cc1O [CIMICIFUGIC ACID B]	21 µM	
COc1ccc(/C=C/C(=O)O[C@H](C(=O)O)[C@](O)(Cc2ccc(O)c(O)c2)C(=O)O)cc1OC [CIMICIFUGIC ACID G]	37 µM	fold change (FC) (MCF7 [3]): 1.14; inhibition of growth at 30 µM (MCF7 [4]): 32%
O=C1OC[C@H](Cc2cccc(O)c2)[C@H]1Cc1cccc(O)c1 [ENTEROLACTONE]		fold change (FC) (MCF7 [5]): 1.84
C[C@]12CC[C@@H]3c4ccc(O)cc4CC[C@H]3[C@@H]1CC[C@@H]2O [ESTRADIOL]		fold change (FC) (MCF7 [6]): 3.6
O=C(/C=C/c1ccc(O)c(O)c1)O[C@H](C(=O)O)[C@](O)(Cc1ccc(O)c(O)c1)C(=O)O [FUKINOLIC ACID]	23 µM	
O=C(O)c1cc(O)c(O)c(O)c1 [GALLIC ACID]	29.9 µM	
